High-throughput results deposited in PubChem BioAssay by several laboratories.
This is a sample that favours compounds with a hit; in the whole collection about 29% have one here.
CYP2C9 inh: human CYP2C9 inhibition | CYP2C9 Supersomes, luciferin-H conversion, luminescence | AID 777 | hit rate 20% among 96,000 | inhibition, % at 5 µM | P11712;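 active means blocking of liver enzyme CYP2C9 beyond about 50% at 5 µM, limit read from the data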
tolC growth inh: E. coli tolC mutant growth inhibition. E. coli BW25113 tolC mutant growth, OD615. AID 573. growth inhibition, % at 10 µM (by protocol). hit rate 2.2% among 65,000;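 active means growth inhibition at or above a cutoff equal to the mean over every tested compound plus 3 SD, cut at about 60% in these data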;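 further: growth measured after 20 h incubation at 37 °C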
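Test system: tolC-deleted E. coli BW25113 | Medium: LB with kanamycin 50 µg/mL | Compound dosing: Single concentration, 10 µM final per compound | Schedule: 37 °C, 20 h exposure | Measured by: OD at 615 nm | Evaluation: Percent growth inhibition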
CYP2C19 inh: blocks human cytochrome P450 2C19. CYP2C19 Supersomes, luciferin-H EGE luminescence, 30 min. hit rate 21% among 96,000. inhibition, % at 5 µM;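 active means CYP2C19 inhibition above a set limit at 5 µM in the primary screen, cut at about 50% in these data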
Target sequence (P33261 whole entry, looked up): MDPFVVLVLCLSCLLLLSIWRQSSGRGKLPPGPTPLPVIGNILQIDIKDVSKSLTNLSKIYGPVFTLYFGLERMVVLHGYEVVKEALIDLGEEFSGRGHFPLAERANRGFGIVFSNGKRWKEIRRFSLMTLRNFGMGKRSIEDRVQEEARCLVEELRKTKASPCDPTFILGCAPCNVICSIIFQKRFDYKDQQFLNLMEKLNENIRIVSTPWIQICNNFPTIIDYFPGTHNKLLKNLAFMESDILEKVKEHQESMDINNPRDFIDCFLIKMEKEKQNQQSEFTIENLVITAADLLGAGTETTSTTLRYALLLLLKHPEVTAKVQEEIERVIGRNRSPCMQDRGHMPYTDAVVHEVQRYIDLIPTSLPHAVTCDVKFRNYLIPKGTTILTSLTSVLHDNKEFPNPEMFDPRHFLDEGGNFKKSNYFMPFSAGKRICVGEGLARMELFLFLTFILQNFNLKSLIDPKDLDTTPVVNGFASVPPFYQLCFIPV
Ecoli WT expand: E. coli BW25113 growth inhibition, expanded screen; OD600 absorbance; growth inhibition, % at 100 µM; hit rate 0.15% among 98,000;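 active means growth inhibition above about 50% at one test dose, limit read from the data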;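 further: growth measured after 20 h incubation at 37 °C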
CYP2C9 activ: CYP2C9 (human) activation; AID 1024; P11712; hit rate 1.4% among 96,000; activation factor at 5 µM; recombinant CYP2C9, luciferin-H conversion, luminescence; active compounds read high; factor 1 = untreated enzyme, 0 = blocked;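 active means activation factor of 2 or more for CYP2C9 at a 5 µM dose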
CYP2C19 act: activators of human cytochrome P450 2C19; P33261; recombinant CYP2C19, luciferin-H EGE luminescence; active compounds read high; 0 = fully inhibited enzyme, 1 = untreated enzyme; 96,000 tested, under 10 active; activation factor at 5 µM;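 active means activation factor of at least 2 at 5 µM in the primary screen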
Each line names hits and unclear results; the compound was inactive in the other large screens.

O=c1[nH]c(CN(CCO)CCO)nc2c1C1(CCCCC1)Cc1ccccc1-2	none
CCOC(=O)c1cccc(NC(=O)Cn2cnc3c2c(=O)n(C)c(=O)n3C)c1	CYP2C9 inh 72
Cc1cccc(-c2cc3nc4c(c(N5CCOCC5)n3n2)CCCC4)c1	CYP2C9 inh 55, tolC growth inh 85
CN1CCN(C(=O)CN(c2cc(C(F)(F)F)ccc2Cl)S(C)(=O)=O)CC1	none (no result: tolC growth inh)
COC(=O)c1[nH]c2ccc(F)cc2c1NC(=O)Nc1ccc(OC)cc1	none (no result: tolC growth inh)
COc1cc(C2C(C#N)=C(N)OC3=C2C(=O)CCC3)c([N+](=O)[O-])cc1OC (stereo unspecified)	none (no result: tolC growth inh)
O=C(CSc1nn(-c2ccc(Cl)cc2)c(=S)s1)N1CCN(C(=O)c2ccco2)CC1	none
Cc1nc2ccccc2cc1OCc1ccccc1	CYP2C9 inh 65 (no result: tolC growth inh)
CC1CCc2c(sc3nc(C4CC4)nc(SCC(=O)NCc4ccco4)c23)C1 (stereo unspecified)	none (no result: CYP2C9 inh, CYP2C19 inh, Ecoli WT expand, CYP2C9 activ, CYP2C19 act)
CCc1nc2sc3ccccc3c(=O)c2c(=O)n1Cc1ccco1	tolC growth inh 90.8 (no result: CYP2C9 inh, CYP2C19 inh, CYP2C9 activ, CYP2C19 act)
CCCn1c(SCC(=O)Nc2nccs2)nnc1-c1cccnc1	CYP2C19 inh 59.0
CCCn1c(=O)c2ccccc2n2c(SCCOc3ccccc3)nnc12	none
CCc1nnc(N2CCN(c3ncnc4c3oc3ccccc34)CC2)s1	none
c1ccc(N2CCN(c3ncnc4c3oc3ccccc34)CC2)cc1	tolC growth inh 93.6
Cc1cc(C)nc(NC(=O)Cc2cccs2)n1	none
CCn1c(=NC(=O)CSCC(=O)Nc2nccs2)sc2ccccc21	CYP2C9 inh 84, CYP2C19 inh 92
Cc1cc2c3nonc3ccc2n1-c1ccccc1	none
COC(=O)c1cc(=O)n(CCc2ccc(OC)cc2)c(=Nc2ccc(F)c(Cl)c2)s1	CYP2C9 inh 56 (no result: tolC growth inh)
CN(C)c1nc(NS(=O)(=O)c2ccc(Cl)cc2)nc(N(C)C)n1	none
CN(C)c1ccc(C(CC(=O)O)NC(=O)c2ccc(Cl)cc2)cc1 (stereo unspecified)	none
COc1ccc(NC(=O)CN(C2CCCCC2)S(C)(=O)=O)cc1Cl	none (no result: tolC growth inh)
O=C(/C=C\NCC(=O)c1ccccc1)c1ccc(F)cc1	CYP2C19 inh 56 (no result: tolC growth inh)
CC(=O)Nc1ccc(NS(=O)(=O)c2cccc3ccccc23)cc1	CYP2C19 inh 89 (no result: tolC growth inh)
Cc1ccc(-c2cc(C(F)(F)F)n3nc(C(=O)NCCCn4ccnc4)cc3n2)cc1C	CYP2C9 inh 80, CYP2C19 inh 88 (no result: tolC growth inh)
COCc1cc(C)n(CC(=O)Nc2ccccc2C(=O)OC)c(=O)c1C#N	none
COc1ccc2c(c1)c1ncn(CCN3CCCCC3)c(=O)c1n2C	CYP2C9 inh 56.2 (no result: tolC growth inh)
CC1CCCC(C)N1C(=O)Cn1c(=O)sc2ccccc21 (stereo unspecified)	CYP2C19 inh 67
O=C(Nc1ccc(Cl)c(Cl)c1)OCc1cccnc1	tolC growth inh 91.9, CYP2C19 inh 63.6
Clc1ccc(Oc2cccc(/C=N/n3cnnc3)c2)cc1	CYP2C9 inh 66, CYP2C19 inh 91
CCc1nn(C)c(-c2n[nH]c(=S)n2N)c1Cl	none (no result: tolC growth inh)
CC1=C(C(=O)NCc2ccccc2)C(c2ccccc2OCC(N)=O)NC(=O)N1 (stereo unspecified)	none
COc1ccc(CNc2ccc3c(c2)nc(C)n3C)cc1	CYP2C19 inh 58
Cn1nc(-c2ccc(C(=O)N3CCN(Cc4ccccc4)CC3)cc2)c2ccccc2c1=O	CYP2C9 inh 73.0, CYP2C19 inh 68.8 (no result: tolC growth inh)
O=C(NC1CC1)c1c[nH]c2ccc(S(=O)(=O)Nc3cccc(C(F)(F)F)c3)cc2c1=O	CYP2C9 inh 54.2
O=C(NNC(=O)c1cccnc1)Nc1ccc(Cl)c(Cl)c1	none (no result: tolC growth inh)
CC1(C)CC(=O)c2sc(NC(=O)c3ccco3)nc2C1	none
CCc1cc(C)cc(OCCNC(=O)c2ncn[nH]2)c1	none
CCCCN1C(=O)c2ccc(C(=O)Nc3cccc(C)c3C)cc2C1=O	none (no result: tolC growth inh)
O=C(COc1ccccc1Cl)N1CCN(c2ccc(F)cc2)CC1	CYP2C19 inh 82
O=c1oc2ccccc2c2nccnc12	none
CCOC(=O)COc1ccc(S(=O)(=O)NCCC2=CCCCC2)cc1	none
COc1cccc(NC(=O)c2ccc(NC(C)=O)cc2)c1	none (no result: tolC growth inh)
O=c1c2ccccc2sc2nc(C3CCCCC3)n(Cc3ccco3)c(=O)c12	none
CCc1nn(C(C)C(=O)NC(C)CCc2ccco2)c(=O)c2cc3occc3n12 (stereo unspecified)	CYP2C9 inh 77, CYP2C19 inh 60
CCN(CCNS(=O)(=O)c1ccc2c(c1)oc(=O)n2C)c1ccccc1	CYP2C19 inh 65.4
O=C(NN1C(=O)/C(=C/c2cccnc2)SC1=S)C(c1ccccc1)c1ccccc1	CYP2C9 inh 82 (no result: tolC growth inh)
Cc1cccc(N(C(=O)Nc2ccccc2)C2=NCC(C)S2)c1 (stereo unspecified)	CYP2C9 inh 81, CYP2C19 inh 68
CSc1nnc2c3cc(C)ccc3n(Cc3ccccc3)c2n1	none
CC1(C)CC(=O)C(C=NCC2CCN(C(=O)Nc3ccc(Cl)c(Cl)c3)CC2)=C(O)C1	none (no result: tolC growth inh)
CCOC(=O)C1=C(CNCc2ccc(C)cc2)NC(=O)NC1c1ccc(OC)cc1 (stereo unspecified)	none
Cc1cc(C)cc(NC(=O)CN2C(=O)NC(C)(c3ccccc3)C2=O)c1 (stereo unspecified)	none (no result: tolC growth inh)
CC(=O)Nc1ccc(S(=O)(=O)N2CCN(c3cc(C)ccc3C)CC2)cc1	CYP2C9 inh 85
CCN(CC)CCOC(=O)C12CC3CC(CC(C3)C1)C2	none
Cc1cc(N2CCN(C3CCCC3)CC2)n2ncc(-c3ccccc3)c2n1	CYP2C9 inh 76.0, CYP2C19 inh 71.8 (no result: Ecoli WT expand)
CCC(=O)Nc1nc2ccccc2n1Cc1ccc(C)cc1	CYP2C19 inh 81
Cc1cc(NC(=O)CSc2nc(C3CC3)nc3sc(C)c(C)c23)no1	CYP2C9 inh 63 (no result: tolC growth inh)
COc1ccc(C(=O)Nc2cccc(OC(=O)c3ccc(C)c(C)c3)c2)cc1	CYP2C9 inh 70 (no result: tolC growth inh)
CCOC(=O)C1=C(C)NC(C)=C(C(=O)OCC)C1c1cc(N)ccc1OC(F)F	CYP2C9 inh 56.7
CCCN(CCC)S(=O)(=O)c1ccc(NC(=O)COc2ccccc2)cc1	CYP2C9 inh 99, CYP2C19 inh 87 (no result: tolC growth inh)
CCCS(=O)(=O)N1CCc2cc(OC)c(OC)cc2C1	CYP2C19 inh 55.2
COc1ccc(OC)c(N(CC(=O)Nc2cccnc2)S(C)(=O)=O)c1	CYP2C19 inh 55.7 (no result: tolC growth inh)
